KCNK9 block: KCNK9 potassium channel inhibitors, primary screen, HEK293 cells, thallium flux; Potassium channel subfamily K member 9 (Homo sapiens), Q9NPC2; FluxOR thallium flux fluorescence; hits give low values; B-score at 10 µM; actives 1.2% (n = 310,000); AID 488922, 2010;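 active = ratio B-score over 3 SD below the library mean, with starting fluorescence within 5 SD of its mean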;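 also: negative B-score means less thallium flux so channel inhibition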
hERG protect: hERG rescue from dofetilide block, primary screen, cell-based, CHO-hERG, FluxOR thallium flux, dofetilide IC70 | dofetilide IC70 present | activation (rescue from dofetilide block), less the hit threshold, % at 10 µM | actives 0.51% (n = 310,000) | AID 1511, 2009;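 active = activation above the mean of controls blocked by dofetilide plus 5 SD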;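 also: thallium influx through hERG after potassium depolarization seen as dye fluorescence rise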
KCNQ1 act: potentiators or activators of KCNQ1 channel, primary screen, cell-based, thallium flux, high-throughput; Potassium voltage-gated channel subfamily KQT member 1 (Homo sapiens), P51787; CHO-K1 KCNQ1, thallium flux FluxOR fluorescence; hits give high values; B-score at 10 µM; actives 0.35% (n = 310,000); AID 2648, 2010;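 active = fluorescence ratio B-score, a plate-corrected score, at least three library SD, with initial intensity B-score within 5 SD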
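Test system: CHO-K1 cells stably expressing KCNQ1 / Medium: assay buffer / Also added: depolarizing K+/Tl+ stimulus, K2SO4 and Tl2SO4 each 12.5 mM in 5x stock / Incubation: 90 min dye loading and 20 min compound exposure, both at room temperature / Signal: thallium influx via FluxOR fluorescence, kinetic imaging / Evaluation: B score of baseline-normalized fluorescence ratio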
PHOSPHO1 block: PubChem AID 1565; Phosphoethanolamine/phosphocholine phosphatase (Homo sapiens), Q8TCT1; recombinant PHOSPHO1, absorbance phosphatase assay; inhibition, % at 13.3 µM; actives 1.1% (n = 290,000); in the data active = inhibition above about 60%
Target sequence (Q8TCT1 whole entry, looked up): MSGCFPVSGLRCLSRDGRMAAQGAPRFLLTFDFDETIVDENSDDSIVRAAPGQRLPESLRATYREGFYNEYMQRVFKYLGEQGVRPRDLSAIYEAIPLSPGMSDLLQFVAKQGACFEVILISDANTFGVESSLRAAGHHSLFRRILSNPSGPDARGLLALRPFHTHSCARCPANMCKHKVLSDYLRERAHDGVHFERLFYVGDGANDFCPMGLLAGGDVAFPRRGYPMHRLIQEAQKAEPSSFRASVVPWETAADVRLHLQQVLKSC
KCNQ1 inh: inhibitors of human KCNQ1 channel, primary screen, cell-based, thallium flux, high-throughput; Potassium voltage-gated channel subfamily KQT member 1 (Homo sapiens), P51787; CHO-K1 KCNQ1, FluxOR thallium flux fluorescence; hits give high values; B-score at 10 µM; actives 1.3% (n = 310,000); AID 2642, 2010;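 active = compounds whose thallium flux B-score, printed positive for inhibition, exceeds three library SD while starting fluorescence stays within three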;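 also: channel opened by potassium depolarization with thallium stimulus after 20 min compound exposure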
KCNK3 inh: human KCNK3 channel inhibitors, primary screen, CHO cells, FluxOR thallium flux, B-score; actives 0.84% (n = 340,000); Potassium channel subfamily K member 3 (Homo sapiens), O14649; FluxOR fluorescence; hits give low values; B-score at 10 µM;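 active = B-score under library mean minus 4 SD, starting fluorescence ratio at most library mean plus 5 SD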;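 also: more negative B-score means stronger inhibition of thallium flux through KCNK3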
Target sequence (O14649 whole entry, looked up): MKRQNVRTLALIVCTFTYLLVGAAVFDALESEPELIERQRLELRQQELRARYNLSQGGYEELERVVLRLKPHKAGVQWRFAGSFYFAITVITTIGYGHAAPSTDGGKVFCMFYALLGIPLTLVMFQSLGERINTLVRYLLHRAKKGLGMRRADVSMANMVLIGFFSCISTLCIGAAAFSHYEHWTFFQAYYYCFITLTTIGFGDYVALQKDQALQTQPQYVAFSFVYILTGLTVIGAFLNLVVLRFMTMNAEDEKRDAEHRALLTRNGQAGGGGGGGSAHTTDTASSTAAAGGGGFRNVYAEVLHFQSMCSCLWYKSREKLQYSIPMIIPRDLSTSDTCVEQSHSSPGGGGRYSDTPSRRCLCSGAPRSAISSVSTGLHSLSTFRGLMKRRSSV
KCNK3 confirm: retest of human KCNK3 channel inhibitors, confirmation, CHO cells, FluxOR thallium flux, triplicate. FluxOR fluorescence; 0% buffer, 100% carvedilol maximal block. actives 99% (n = 2,400). AID 651638, 2012. ratio percent of control, % at 10 µM. shares compounds with KCNK3 inh;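 active = ratio percent of control, averaged over triplicates, above buffer control mean plus 5 SD, cut at about 64% in these data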;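 also: ratio is the fluorescence rise from min to max over baseline after thallium stimulus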
KCNK3 noninduced: thallium flux inhibition in non-induced cells, primary screen, counter-screen for KCNK3 inhibitor project, cell-based, non-induced KCNK3 line, FluxOR thallium, triplicate. non-induced KCNK3 parental cells; hits give low values. AID 651747, 2012. thallium flux ratio (lower = more inhibition) at 10 µM. shares compounds with KCNK3 inh. actives 40% (n = 2,400);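 active = thallium flux ratio, averaged over three wells, more than 5 SD below the buffer control mean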;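 also: host cells are CHO cells without KCNK3 induction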
Hits are given with their value; . = inactive; / = no result shown. Sampled rows, rich in hits. Any-hit rate of the full collection: about 4%.

SMILES	KCNK9 block	hERG protect	KCNQ1 act	PHOSPHO1 block	KCNQ1 inh	KCNK3 inh	KCNK3 confirm	KCNK3 noninduced
CN(C)c1ccc(C=c2c3cc([N+](=O)[O-])ccc3n3c2cc(-c2ccccc2)[n+]3C)cc1	/	/	/	/	/	.	/	/
CCOCCn1c(CN2CCCCC2)nc2c1c(=O)n(C)c(=O)n2C	.	.	.	.	.	.	/	/
Cc1ccc(C(=O)OCC(=O)Nc2ncc(C(F)(F)F)cc2Cl)cc1NC(=O)c1ccco1	.	.	.	.	.	.	/	/
CCN(CC)S(=O)(=O)c1ccc(N2CCOCC2)c(NC(=O)c2cc(Cl)c3c(c2)OCO3)c1	/	/	/	/	/	.	/	/
CC(=O)Nc1cccc2ccc(O)cc12	/	/	/	/	/	.	/	/
COc1ccc(Cl)cc1NC(=O)CN(C)CC(=O)Nc1ccccc1C(F)(F)F	.	.	.	.	.	-9.1	102	.
COc1cccc(O)c1CN1CCC(C(=O)Nc2ccc(Oc3cccnc3)cc2)CC1	.	.	.	.	.	.	/	/
CCOc1ccccc1/C=N/N1CCN(Cc2ccccc2)CC1	.	.	.	/	.	-11	83	.
O=C(Nc1nnc(S(=O)(=O)Nc2ccccc2)s1)C1CCCCC1	.	.	.	.	.	.	/	/
CN(C(=O)c1ccoc1)c1ccc2ccccc2c1	.	.	.	.	.	-10	55	.
CN(C)CCCNc1oc(/C=C/c2cccs2)nc1S(=O)(=O)c1ccccc1	.	.	.	.	.	.	/	/
O=[N+]([O-])c1ccc(S(=O)(=O)Nc2nc3ccccc3nc2Nc2ccccc2)cc1	.	.	.	.	.	-11	107	.
OC(COc1ccc(Cl)cc1Cl)CN1CCc2ccccc2C1 (configuration not stated)	.	.	.	.	.	.	/	/
COc1ccc(CC(=O)Nc2cccc(-c3nnc(-c4ccc(C)cc4)o3)c2)cc1OC	.	.	.	.	.	.	/	/
CC(C)c1ccc(S(=O)(=O)Nc2ccc3c(c2)OCO3)cc1	/	/	/	/	/	-11	122	.
O=C(/C=C/N1CCN(Cc2ccccc2)CC1)C(F)(F)F	.	.	.	.	.	.	/	/
O=[N+]([O-])c1ccc(SCc2c(F)cccc2Cl)nc1	.	.	.	.	.	-8.9	97	.
O=[N+]([O-])c1ccc(O)c(C2CCCCC2)c1	/	/	/	/	/	-11	127	0.14
Cc1c(C(=O)N2CCOCC2)c(S(=O)(=O)Nc2cccc(Br)c2)c(C)n1C	.	.	.	.	.	.	/	/
C=C(C)CSc1nc(N)cc(=O)[nH]1	.	.	.	.	.	-21	67	.
CC1(C)Cc2cccc(OCC(=O)NCCc3ccccc3)c2O1	.	.	.	/	.	.	/	/
CCOc1ccc(NC(=S)N(CCc2c(C)[nH]c3ccc(C)cc23)Cc2cccnc2)cc1	.	.	.	.	.	-9.9	92	0.14
O=C(O)CCn1c(-c2ccccc2)cc2c1CCCC2=O	.	.	.	.	.	.	/	/
Cc1ccc(C)c(S(=O)(=O)N2CCCOC2CNC(=O)C(=O)NCCc2ccco2)c1 (configuration not stated)	.	.	.	.	.	.	/	/
O=C(NNc1ccccc1Br)C(=O)n1ccc2ccccc21	.	.	.	.	.	.	/	/
SMILES	KCNK9 block	hERG protect	KCNQ1 act	PHOSPHO1 block	KCNQ1 inh	KCNK3 inh	KCNK3 confirm	KCNK3 noninduced
FC(F)(F)Oc1ccccc1-c1nnc(-c2cccc(C(F)(F)F)c2)o1	.	.	.	.	.	-8.9	104	.
CCS(=O)(=O)c1ccc(OC)c(N=Nc2ccc(O)c3ncccc23)c1	.	.	.	.	.	.	/	/
COc1ccc(C(=O)NNC(=O)Cc2ccc(Cl)cc2)cc1	.	.	.	.	.	.	/	/
O=C(Cn1c(=O)n(Cc2ccco2)c(=O)c2ccccc21)Nc1cccc(Cl)c1	.	.	.	.	.	-14	98	.
COc1ccc(Cc2c(N)nc(C)nc2N)cc1	.	.	.	.	.	.	/	/
CS(=O)(=O)N1CCCC(C(=O)c2cccc(Cl)c2)C1 (configuration not stated)	.	.	.	.	.	.	/	/
CC(=O)N1c2ccccc2[C@@H](C)[C@@H]1C	/	/	/	/	/	.	/	/
CCOc1ccc2nc(N3CCCCCC3)sc2c1	.	.	.	.	.	.	/	/
O=[N+]([O-])c1ccc(Nc2c3ccccc3nc3ccccc23)cc1	.	.	.	.	.	-12	120	0.15
CCn1nc(C)c(/C=C2\CCCC3=C2OC(N)=C(C#N)C3c2c(C)nn(CC)c2C)c1C (configuration not stated)	.	.	.	.	.	/	/	/
CC(C)(C)C(=O)Cn1c(NCCCO)nc2ccccc21	.	.	.	.	.	.	/	/
COc1cc2c(cc1OC)C(c1cccs1)N(C(=S)NC(C)C)CC2 (configuration not stated)	.	.	.	.	.	-11	94	.
CN(Cc1ccccc1)C(=O)COc1ccccc1Cl	.	.	.	.	.	.	/	/
COc1ccc(/C=C2/C(=O)N(CC3CCCO3)C(=S)N2C)c(OC)c1 (configuration not stated)	.	.	.	.	.	.	/	/
Cc1cc(/C=N/NC(=O)c2ccccn2)c(C)n1-c1cccc([N+](=O)[O-])c1	.	.	.	.	.	-9	88	.
O=C(O)C(Cc1ccccc1)N1C(=O)c2ccccc2C1=O (configuration not stated)	.	.	.	.	.	.	/	/
COc1cccc(/C=C2/Sc3ccc(C(=O)NCCN4CCCCCC4)cc3NC2=O)c1	.	.	.	.	7	-10	112	.
COc1cc(C(=O)Nc2ccccc2N2CCCCC2)cc(OC)c1OC	.	.	.	.	.	-10.2	126.0	0.117
Cc1ccc2c(Cl)cc(Cl)c(OCC(=O)Nc3cc(S(=O)(=O)N(C)C)ccc3C)c2n1	.	.	.	.	.	-9.1	90.3	0.155
FC(F)(F)c1cnc(Sc2nnc(-c3cccs3)n2CC2CCCO2)c(Cl)c1 (configuration not stated)	.	.	.	.	.	.	/	/
CCCCN1C(=N)N([C@@H](CCC)CN2CCC[C@H]2CN2C(N)=NC[C@H]2C(C)C)C[C@H]1[C@H](C)CC	/	/	/	/	/	.	/	/
CCc1ccc2[nH]c(=O)c(CN(Cc3ccccc3OC)Cc3nnnn3Cc3ccco3)cc2c1	.	.	.	.	.	.	/	/

Compound activity as filed in PubChem BioAssay.
